ChEMBL document CHEMBL1143918, “Novel coumarin glycoside and phenethyl vanillate from Notopterygium forbesii and their binding affinities for opioid and dopamine receptors” (Bioorg Med Chem, 2008)

Assays:
Format in all cases: cell-based
[1] = molecular target: Kappa-type opioid receptor (Homo sapiens, UniProt P41145); experiment: Displacement of [3H]diprenorphine from human kappa opioid receptor expressed in CHO cells
Procedure, shortened: (§1)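 Competitive inhibition of [3H]diprenorphine binding to human KOR, rat MOR or mouse DOR stably expressed in CHO cells. Compounds screened at 10 μM; those displacing >50% were tested over a concentration range and Ki calculated from competitive inhibition curves.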

[2] = molecular target: Delta-type opioid receptor (Mus musculus, UniProt P32300); experiment: Displacement of [3H]diprenorphine from mouse delta opioid receptor expressed in CHO cells; procedure, shortened: as §1
D(1A) dopamine receptor = D(1A) dopamine receptor (Rattus norvegicus, UniProt P18901); experiment: Displacement of [3H]SCH-23390 from rat HA-tagged D1 dopamine receptor expressed in CHO cells
Procedure, shortened: (§2)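 Membranes from CHO cells stably expressing HA-tagged rat D1 receptor; cells grown in DMEM/F12 with 10% fetal calf serum and hygromycin B at 37°C, 5% CO2. Binding: 0.2 nM [3H]SCH23390 in 50 mM Tris-HCl, 1 mM EGTA, pH 7.4, room temperature, 1 h, duplicate. Fluphenazine (10 μM) defined nonspecific binding. Screened at 10 μM; compounds displacing >50% taken to Ki from competition curves.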

Mu-type opioid receptor = Mu-type opioid receptor (Rattus norvegicus, UniProt P33535); experiment: Displacement of [3H]diprenorphine from rat mu opioid receptor expressed in CHO cells; procedure, shortened: as §1
[3] = molecular target: D(1A) dopamine receptor (Rattus norvegicus) (UniProt P18901); experiment: Displacement of [3H]SCH-23390 from rat HA-tagged D1 dopamine receptor expressed in CHO cells at 10 uM; procedure, shortened: as §2
Sequence of D(1A) dopamine receptor (Rattus norvegicus) (P18901 whole entry): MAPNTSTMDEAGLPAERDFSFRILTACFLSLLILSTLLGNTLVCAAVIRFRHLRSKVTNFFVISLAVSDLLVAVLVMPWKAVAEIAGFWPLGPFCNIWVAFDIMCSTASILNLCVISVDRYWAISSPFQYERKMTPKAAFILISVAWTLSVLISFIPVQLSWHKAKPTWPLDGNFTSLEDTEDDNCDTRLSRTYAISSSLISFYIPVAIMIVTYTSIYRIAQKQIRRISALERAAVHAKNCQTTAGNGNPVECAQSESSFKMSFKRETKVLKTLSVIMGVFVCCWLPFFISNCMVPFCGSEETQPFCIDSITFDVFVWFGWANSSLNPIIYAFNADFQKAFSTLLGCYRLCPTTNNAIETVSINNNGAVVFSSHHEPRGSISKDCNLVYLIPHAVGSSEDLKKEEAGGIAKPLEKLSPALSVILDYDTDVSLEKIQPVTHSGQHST

Sequence of Delta-type opioid receptor (P32300 whole entry): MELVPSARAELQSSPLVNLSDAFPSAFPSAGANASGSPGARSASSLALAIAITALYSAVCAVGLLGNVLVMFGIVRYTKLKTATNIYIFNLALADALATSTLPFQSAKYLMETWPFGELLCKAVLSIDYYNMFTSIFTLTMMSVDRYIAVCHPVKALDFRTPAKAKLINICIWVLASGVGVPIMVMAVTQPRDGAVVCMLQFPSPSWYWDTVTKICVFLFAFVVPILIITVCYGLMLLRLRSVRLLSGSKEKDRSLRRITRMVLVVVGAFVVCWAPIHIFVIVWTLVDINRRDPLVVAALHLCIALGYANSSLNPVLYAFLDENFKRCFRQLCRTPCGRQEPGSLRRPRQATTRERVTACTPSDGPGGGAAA
Sequence of Mu-type opioid receptor (P33535 whole entry): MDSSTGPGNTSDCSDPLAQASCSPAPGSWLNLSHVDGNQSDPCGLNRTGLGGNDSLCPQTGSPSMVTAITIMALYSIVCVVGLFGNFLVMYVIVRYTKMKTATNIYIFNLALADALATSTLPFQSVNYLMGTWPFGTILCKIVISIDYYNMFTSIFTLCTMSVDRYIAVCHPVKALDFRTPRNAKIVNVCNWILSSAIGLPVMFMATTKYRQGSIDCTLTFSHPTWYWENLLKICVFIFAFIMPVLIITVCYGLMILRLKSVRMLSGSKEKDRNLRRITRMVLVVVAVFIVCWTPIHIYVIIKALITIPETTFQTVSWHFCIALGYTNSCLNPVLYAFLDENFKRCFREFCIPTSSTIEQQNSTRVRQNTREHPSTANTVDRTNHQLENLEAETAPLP
Sequence of D(1A) dopamine receptor (P18901 whole entry): as the sequence (P18901 whole entry) above
Sequence of Kappa-type opioid receptor (P41145 whole entry): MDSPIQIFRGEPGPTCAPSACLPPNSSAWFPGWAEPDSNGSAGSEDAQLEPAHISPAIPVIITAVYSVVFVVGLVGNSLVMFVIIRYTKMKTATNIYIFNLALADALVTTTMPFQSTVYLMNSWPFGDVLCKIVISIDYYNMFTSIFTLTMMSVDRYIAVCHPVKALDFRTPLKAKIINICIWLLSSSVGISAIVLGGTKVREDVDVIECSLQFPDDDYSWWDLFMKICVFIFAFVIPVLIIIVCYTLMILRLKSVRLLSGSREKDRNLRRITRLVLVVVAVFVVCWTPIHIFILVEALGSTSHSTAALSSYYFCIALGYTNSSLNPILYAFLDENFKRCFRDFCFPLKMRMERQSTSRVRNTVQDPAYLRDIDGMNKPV

SMILES	Ki [1]	Ki [2]	Ki (D(1A) dopamine receptor)	Ki (Mu-type opioid receptor)	Activity [3]
CC(C)=CC(O)C/C(C)=C/COc1ccc2ccc(=O)oc2c1 (centres undefined) [ANISOCOUMARIN H]	2.6 µM	> 10 µM	> 10 µM	> 10 µM	–
C=C[C@@H](O)C#CC#C[C@@H](O)/C=C\CCCCCCC [FALCARINDIOL]	2.51 µM	1.1 µM	0.192 µM	1.13 µM	> 50%
CC(C)=CC(O)C/C(C)=C/COc1c2ccoc2cc2oc(=O)ccc12 (centres undefined) [NOTOPTEROL]	> 10 µM	> 10 µM	1.42 µM	> 10 µM	> 50%
